HKDC1 inhibitor: HKDC1 hexokinase inhibitors, primary screen, biochemical, fluorescence, uHTS. Q2TB90. recombinant HKDC1, G6PDH/diaphorase resazurin coupled fluorescence. inhibition, % at 20 µM. actives 0.16% (n = 340,000);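 active = inhibition above about 35% when tested at 20 µM, limit read from the data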;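 also: plate controls were DMSO wells with enzyme for no effect and DMSO wells lacking enzyme for full effect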
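Test system: Recombinant HKDC1 (HK5) hexokinase enzyme, produced in-house | Input: HKDC1 at 5 µg/mL | Buffer or medium: Tris pH 8.0 buffer with MgCl2, Tween-20, BSA, BME | Schedule: 90 min reaction incubation at room temperature, dark | Technique: Resazurin-to-resorufin fluorescence via G6PDH and diaphorase coupling, 525/613 nm | Controls: DMSO wells with and without enzyme mix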
Diaph act CS: compounds boosting diaphorase resazurin reduction – biochemical, uHTS, resorufin fluorescence, counter-screen for diaphorase-coupled primary assays, primary screen. Diaphorase/resazurin coupled assay, 16 min; active compounds read high; 1 = vehicle wells, 0 = NADH-free wells. activation factor at 20 µM. actives 0.005% (n = 190,000);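 active = diaphorase activity raised at least twofold by the compound at 20 µM; inactive = activation factor below 2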
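Assay system: bacterial diaphorase enzyme (C. kluyveri) / Input: enzyme 0.07 U/mL final / Medium: 50 mM HEPES pH 7.4 with 4.542 mM MgCl2, 0.005% Tween 20 / Doses: single compound dose of 20 µM, 1% DMSO final / Incubation: 16 min enzyme reaction, ambient temperature / Signal: fluorescence, excitation 544 nm and emission 590 nm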
ATG4B inhibitor: ATG4B protease inhibitors, primary screen, biochemical, fluorescence, uHTS | AID 504462, 2011 | inhibition, % at 8.33 µM | actives 0.51% (n = 340,000) | Cysteine protease ATG4B (Homo sapiens), Q9Y4P1 | ATG4B cleavage of LC3-PLA2, NBD-HPC fluorescence, 1 h; in the data active = inhibition above about 40%
Target sequence (Q9Y4P1 whole entry, looked up): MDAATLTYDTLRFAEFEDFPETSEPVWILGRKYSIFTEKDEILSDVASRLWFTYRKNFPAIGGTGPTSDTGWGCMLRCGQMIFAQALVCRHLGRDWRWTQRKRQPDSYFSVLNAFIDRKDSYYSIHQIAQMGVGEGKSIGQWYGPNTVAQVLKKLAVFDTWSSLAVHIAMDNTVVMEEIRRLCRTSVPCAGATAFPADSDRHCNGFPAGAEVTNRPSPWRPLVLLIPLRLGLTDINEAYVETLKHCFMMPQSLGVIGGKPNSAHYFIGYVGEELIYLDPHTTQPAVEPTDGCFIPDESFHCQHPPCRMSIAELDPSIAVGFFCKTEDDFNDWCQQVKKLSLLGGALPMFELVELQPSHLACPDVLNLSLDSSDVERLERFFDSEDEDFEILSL
CTSL1 counter: Fasciola hepatica cathepsin L1 inhibitors, primary screen, counter-screen for PFM18AAP inhibitor project, biochemical, QFRET, fluorogenic peptide substrate; inhibition, % at 5.96 µM; recombinant F. hepatica cathepsin L1, Z-Leu-Arg-MCA fluorescence; actives 0.49% (n = 300,000); AID 1906, 2009;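 active = inhibition above the mean of all tested compounds plus 3 SD, set per screening campaign, cut at about 17% in these data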;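 also: 0% = plate median of test compound wells and 100% = 1 µM Z-Phe-Ala-diazomethylketone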
Diaph inh CS: diaphorase inhibitors and chemical oxidizers, primary screen, counter-screen for diaphorase-coupled primary assays, biochemical, uHTS, resorufin fluorescence | diaphorase resazurin-to-resorufin fluorescence, NADH, 16 min; bacterial (C. kluyveri) enzyme, not human | inhibition, % at 20 µM | actives 0.69% (n = 190,000);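 active = primary screen inhibition at 20 µM above a set limit, cut at about 50% in these data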;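 also: plate controls were DMSO with full reaction for no effect and wells lacking NADH for full effect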
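System: Bacterial diaphorase enzyme (C. kluyveri) | Incubation: 16-min room-temperature incubation before reading | Benchmarks: No-NADH positive control and DMSO neutral control | Measured by: Resorufin fluorescence 544/590 nm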
HKDC1 act conf: HKDC1 hexokinase activators, confirmation, biochemical, single concentration; shares compounds with HKDC1 inhibitor; recombinant HKDC1, G6PDH/diaphorase resazurin fluorescence; active compounds read low; inhibition, % at 20 µM; actives 14% (n = 740); AID 504708, 2011;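 active = inhibition at or below a set negative limit, negative inhibition meaning the enzyme was activated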
The depositor's hits bear a star. Most compounds without a hit are left out; they make up all but 1.4% or so of the library.

For CC(=O)Nc1ccc(S(=O)(=O)Nc2nc3ccccc3nc2N2CCCC2)cc1 the results were HKDC1 inhibitor 2, Diaph act CS 0.5, ATG4B inhibitor 9, CTSL1 counter 1 and Diaph inh CS 50*.
`CC(C)(C)c1ccc(-c2csc(NNC3=NCCCCC3)n2)cc1` gave HKDC1 inhibitor -61, Diaph act CS 0.9, ATG4B inhibitor -6, CTSL1 counter 2, Diaph inh CS 10 and HKDC1 act conf -39*.
Screening CCOc1ccc(/C=C2/SC(=S)N(CCC(=O)Nc3ccc(C(=O)O)cc3)C2=O)cc1 returned HKDC1 inhibitor 43*, ATG4B inhibitor 11, CTSL1 counter 0 and HKDC1 act conf -42*.
Cc1ccc(/C=C/C(=O)N2CCN(S(=O)(=O)c3ccc(C)c(C)c3)CC2)o1 was read as HKDC1 inhibitor 8, Diaph act CS 0.8, ATG4B inhibitor 2, CTSL1 counter 6 and Diaph inh CS 19.
O=C(CSc1nnc(-c2cccnc2)s1)Nc1ccnc2ccccc12 was read as HKDC1 inhibitor 35, Diaph act CS 0.8, ATG4B inhibitor -11, CTSL1 counter -4, Diaph inh CS 19 and HKDC1 act conf 18.
For CCOc1ccc(NC2=CC(=O)C(=O)c3ccccc32)cc1 the results were HKDC1 inhibitor 22 and ATG4B inhibitor -6.
Screening COC1=CC(=O)C(C2CC(=O)c3c(O)cc(O)cc3O2)=CC1=O (stereo not given) returned HKDC1 inhibitor 60*, ATG4B inhibitor 0 and HKDC1 act conf 40.
`Cc1onc(C(=O)Nc2ccc(OC(F)(F)F)cc2)c1[N+](=O)[O-]` gave HKDC1 inhibitor 79*, ATG4B inhibitor 3, CTSL1 counter 2 and HKDC1 act conf -15.
For COc1cc(C2OC(=O)C3C(c4ccc(OC(C)=O)c(OC)c4)OC(=O)C23)ccc1OC(C)=O (stereo not given) the results were HKDC1 inhibitor 0, ATG4B inhibitor -1 and CTSL1 counter 3.
For Cc1ccc(N=Nc2ccc(O)c3ncccc23)cc1C the results were HKDC1 inhibitor -43, Diaph act CS 0.9, ATG4B inhibitor -1, CTSL1 counter 2, Diaph inh CS 14 and HKDC1 act conf -40*.
`Cc1cccc2c(N=NC(=O)c3ccc(NS(=O)(=O)c4cccs4)cc3)c(O)[nH]c12` gave HKDC1 inhibitor 36*, ATG4B inhibitor -4 and HKDC1 act conf 63.
`CN(CC(=O)N1CCc2[nH]c3ccc(F)cc3c2C1)CC1OCCO1` gave HKDC1 inhibitor 1, Diaph act CS 0.9, ATG4B inhibitor -9, CTSL1 counter 1 and Diaph inh CS 7.
Screening Cc1ccc(CNC(=O)/C=C/c2ccc(S(=O)(=O)NCc3ccco3)cc2)cc1 returned HKDC1 inhibitor -6, Diaph act CS 0.9, ATG4B inhibitor -12, CTSL1 counter 1 and Diaph inh CS 14.
Screening COc1cccc2cc(C(=O)Nc3ccc(F)cc3)c(=Nc3ccc(C(=O)O)cc3)oc12 returned HKDC1 inhibitor 77*, Diaph act CS 0.4, ATG4B inhibitor -9, CTSL1 counter -2, Diaph inh CS 62* and HKDC1 act conf 9.
For COc1ccc(-n2c(C)cc(C(=O)CCl)c2C)cc1 the results were HKDC1 inhibitor 35*, Diaph act CS 0.9, ATG4B inhibitor 6, CTSL1 counter 7, Diaph inh CS 13 and HKDC1 act conf 34.
Screening CC(=O)Nc1ccc(C(=O)NCC2(N3CCCCC3)CCCCC2)cc1 returned HKDC1 inhibitor -10, ATG4B inhibitor 4 and CTSL1 counter 21*.
For O=C1C(C2=C(O)c3ccccc3C2=O)=Nc2ccccc21 the results were HKDC1 inhibitor -242, Diaph act CS 0.9, ATG4B inhibitor -14, CTSL1 counter 15, Diaph inh CS 10 and HKDC1 act conf -162*.
`Cc1cc(SCc2cccc([N+](=O)[O-])c2)nc(=O)[nH]1` gave HKDC1 inhibitor -2, ATG4B inhibitor -10 and CTSL1 counter -2.
Screening O=C(O)c1ccc(N2C(=O)/C(=C/c3ccc(-c4ccc([N+](=O)[O-])cc4)o3)C=C2c2ccccc2)cc1 returned HKDC1 inhibitor 43*, Diaph act CS 0.4, ATG4B inhibitor 8, CTSL1 counter 1, Diaph inh CS 57* and HKDC1 act conf 1.
`CC(C)CN(C(=O)Cn1c(C(F)(F)F)nc2ccccc21)c1c(N)n(Cc2ccccc2)c(=O)[nH]c1=O` gave HKDC1 inhibitor -2 and ATG4B inhibitor -17.
Screening C[n+]1c(-c2ccccc2)cc2c(=Cc3ccccc3)c3ccccc3n21 returned HKDC1 inhibitor 42*, ATG4B inhibitor 18 and HKDC1 act conf -18.
`CC(/C=C1\SC(=S)N(NC(=O)c2ccc(C)cc2)C1=O)=C\c1ccccc1` gave HKDC1 inhibitor 2, Diaph act CS 0.7, ATG4B inhibitor 1, CTSL1 counter 1 and Diaph inh CS 25.
For COCC(=O)OC1CCn2c1nc1c2C(=O)C(C)=C(NC(C)=O)C1=O (stereo not given) the results were HKDC1 inhibitor 68*, ATG4B inhibitor 40 and HKDC1 act conf 79.
`CN(C)c1ccc(C=c2c3cc(O)ccc3n3c2cc(-c2ccccc2)[n+]3C)cc1` gave HKDC1 inhibitor 56*, ATG4B inhibitor 32 and HKDC1 act conf 30.
For CN(C)c1cc(N/N=C\c2ccccc2)nc(N(C)C)n1 the results were HKDC1 inhibitor 8, Diaph act CS 0.5, ATG4B inhibitor 5, CTSL1 counter 0 and Diaph inh CS 52*.
For CC1CCCCC1N(C)C1CCN(C(=O)CNC(=O)/C=C/c2cccc(Cl)c2)CC1 (stereo not given) the results were HKDC1 inhibitor -5, ATG4B inhibitor 5 and CTSL1 counter 0.
Screening NC(=S)N=Nc1c(O)cc(O)c2[nH]c(=O)ccc12 returned HKDC1 inhibitor 35*, ATG4B inhibitor 1 and HKDC1 act conf 27.
Screening O=C(COC(=O)c1ccc([N+](=O)[O-])s1)NCc1ccccc1 returned HKDC1 inhibitor 3, Diaph act CS 0.9, ATG4B inhibitor 7, CTSL1 counter 57* and Diaph inh CS 14.
S=C1Cc2ccccc2N1 was read as HKDC1 inhibitor -303, ATG4B inhibitor -4 and HKDC1 act conf -192*.
COc1ccc(CCNC(=O)c2ccc(S(=O)(=O)N3CCCCC3)cc2)cc1 was read as HKDC1 inhibitor 2 and ATG4B inhibitor 0.
CCCCn1c(N)c(N(CC(C)C)C(=O)CSCc2cccc(C)c2)c(=O)[nH]c1=O was read as HKDC1 inhibitor -6, ATG4B inhibitor 7 and CTSL1 counter 5.

Screening data: PubChem, several laboratories
